Screening results (PubChem BioAssay)
Most compounds without a hit are left out; they make up all but 1.8% or so of the library.
STAT1 blocker = STAT1 signaling inhibition; 0.35% of 200,000 active; NIH 3T3 STAT1-luciferase reporter, IFN-gamma, luminescence; inhibition, % at 5.5 µM; AID 920;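 active means inhibition above a set limit, the mean inhibition across all tested compounds plus 3 SD, cut at about 34% in these data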;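 further: 0% = IFN-gamma with DMSO and 100% = IFN-gamma with 300 µM nifuroxazide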
STAT3 activator = activators of IL-6 induced STAT3 signaling. U3A cells, IL-6 STAT3-luciferase reporter, luminescence; 100% = signal with IL-6 EC80 alone. activation (% of control), % at 5.6 µM. 0.91% of 190,000 active. AID 871;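 active means activation above the screen-wide mean of compound activation plus 3 SD, cut at about 130% in these data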;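 further: 0% = background luminescence of wells with medium and substrate only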
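Test system: human U3A cells carrying STAT3-luciferase construct; control set: IL-6-only wells as 100% reference; timing: compound pre-incubation 1 h before IL-6, then 6 h stimulation at 37 °C; also added: IL-6 stimulus at 33 ng/mL final; evaluation: % activation versus median of IL-6-stimulated wells; detection: reporter luminescence signal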
PPC-1+TRAIL kill = kills PPC-1 cancer cells in the presence of TRAIL. PPC-1 cells + TRAIL, ATPLite viability luminescence. cell killing (% activity), % at 4 µM or 5 µM. 0.41% of 220,000 active. AID 1443;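 active means cell killing above 50% in the first pass at 4 µM, then a duplicate retest at 5 µM averaging 50% or more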;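 further: plate controls were cells with TRAIL plus DMSO for no effect and medium-only wells lacking cells for full effect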
C8 TRAIL sens = caspase-8 TRAIL sensitization | NB7+C8 cells + TRAIL, ATPlite viability luminescence | inhibition (viability loss, TRAIL sensitization), % at 10 µM | 1% of 360,000 active;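 active means compounds causing at least 50% loss of cell viability in the single-dose screen, relative to plate controls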
STAT3 inh-1 = inhibitors of IL-6 induced STAT3 signaling; U3A cells, IL-6 STAT3-luciferase reporter, luminescence; host cell line lacks STAT1; inhibition, % at 5.5 µM; 0.89% of 190,000 active; AID 862;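 active means inhibition above the mean inhibition across all screened compounds plus 3 SD, cut at about 44% in these data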;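 further: 0% = DMSO only wells and 100% = 100 µM nifuroxazide control wells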
STAT3 inh-2 = confirmation of STAT3 signaling inhibitors; 45% of 1,200 active; U3A cells, IL-6 STAT3 luciferase reporter, luminescence; cell line lacks STAT1; shares compounds with STAT3 inh-1; inhibition, % at 5.7 µM;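 active means inhibition above the hit cutoff computed for the primary STAT3 screen, cut at about 44% in these data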;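 further: 0% = IL-6 plus DMSO and 100% = IL-6 plus nifuroxazide control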
NFkB inh STAT3ct = counter-screen for STAT3 inhibitors: NF-kappaB inhibition; shares compounds with STAT3 inh-1; HEK293T NF-kB luciferase reporter, TNF-alpha induced; inhibition, % at 5.7 µM; 36% of 1,200 active; AID 1308;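 active means inhibition above the mean of solvent-only control wells plus 3 SD, cutoff set per campaign, cut at about 13% in these data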;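 further: 0% = TNF-alpha with DMSO and 100% = TNF-alpha with MG high control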
STAT1 inh STAT3c = counter-screen for STAT3 inhibitors: STAT1 inhibition. NIH 3T3 STAT1-luciferase reporter, IFN-gamma induced, luminescence. inhibition, % at 5.7 µM. 27% of 1,200 active. AID 1317. shares compounds with STAT3 inh-1;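 active means inhibition above the mean plus 3 SD of solvent-only control wells, limit set per screening run, cut at about 16% in these data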;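 further: 0% = DMSO with IFN-gamma and 100% = nifuroxazide control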
Numbers without * were called inactive; nt = no result shown.

SMILES	STAT1 blocker	STAT3 activator	PPC-1+TRAIL kill	C8 TRAIL sens	STAT3 inh-1	STAT3 inh-2	NFkB inh STAT3ct	STAT1 inh STAT3c
O=C(Nc1ccc(-c2nc3ccccc3s2)cc1)c1cc(-n2cnnc2)ccc1Cl	4	53	35	36	62*	33	-2	-10
O=C(CSc1nncn1-c1ccccc1)NC1CCCC1	nt	nt	nt	0	nt	nt	nt	nt
Nc1nc2ccccc2n1S(=O)(=O)c1ccccc1	nt	nt	nt	1	nt	nt	nt	nt
O=C(OCc1ccccc1)N1CCC2CC1c1c(-c3ccc(C(F)(F)F)cc3)cccc12 (stereo not given)	nt	nt	nt	0	nt	nt	nt	nt
CC(C)C(=O)N1CCN(c2ccc(NC(=O)c3ccc([N+](=O)[O-])o3)cc2Cl)CC1	-61	106	37	67*	0	nt	nt	nt
CC(C)C(NC(=O)c1ccccc1)C(=O)NC1CCCc2ccccc21 (stereo not given)	nt	nt	nt	-11	nt	nt	nt	nt
CC(C)(CNC(=O)CNC(=O)c1ccccc1F)N1CCOCC1	nt	nt	nt	-16	nt	nt	nt	nt
Cc1cccc(-c2nc3cc(NC(=O)C4CCCO4)ccc3o2)c1 (stereo not given)	-34	42	56*	63*	72*	46*	-5	-76
COc1ccc(OC)c(NC(=O)CCN2CCN(CCO)CC2)c1	nt	nt	nt	-3	nt	nt	nt	nt
CCn1cc(C(=O)N[C@@H](CCSC)C(=O)NCCO)c(=O)c2cc3c(cc21)OCO3	nt	nt	nt	-5	nt	nt	nt	nt
CCOC(=O)c1[nH]c2ccccc2c1NC(C)=O	nt	nt	22	2	nt	nt	nt	nt
CCS(=O)(=O)N1Cc2cc(C(=O)N(C)C)nc(-c3cccc(-c4ccc(F)cc4)c3)c2[C@@H]1CCO	nt	nt	nt	-8	nt	nt	nt	nt
CC1(C)Cc2ccccc2-c2nnc(SCC(=O)N3CCN(c4ccccc4)CC3)n21	2	67	29	8	44*	20	-2	-3
O=C1C(=Cc2cccc(Cl)c2)CCc2ccccc21	nt	nt	nt	9	nt	nt	nt	nt
N#CC(C#N)=C1C=CC=CN1/C(=C\c1ccccc1Cl)C(=O)c1ccccc1	35*	95	29	16	13	nt	nt	nt
CNc1nnc(-c2ccc(N(C)C)cc2)s1	15	57	60*	73*	53*	19	-10	-57
CCCCN(C)S(=O)(=O)c1ccc(C(=O)N=c2sc3cc(NC(C)=O)ccc3n2C)cc1	-8	94	17	-14	7	nt	nt	nt
Cc1cc(CSc2ccccc2)ccc1NC(=O)c1ccc(CN2CCOCC2)cc1	9	40	32	24	73*	79*	30*	17*
CC1Cc2nc(SCC(=O)N3CCCCC3)n(C)c(=O)c2S1 (stereo not given)	nt	nt	nt	-26	nt	nt	nt	nt
COc1cc(OC)cc(C(=O)O/N=C(\N)c2ccccn2)c1	nt	nt	10	31	nt	nt	nt	nt
CCOc1nc2c(c(=O)n(C)c(=O)n2C)n1Cc1ccccc1Cl	17	65	-14	15	46*	27	7	15
CCOC(=O)c1[nH]c2ccccc2c1NC(=O)C(C)(C)C	0	102	20	-6	3	nt	nt	nt
CCC(=O)N(C1=C(NC(C)C)C(=O)c2ccccc2C1=O)C(C)C	-4	102	11	13	3	nt	nt	nt
CCOc1ccccc1NC(=O)COC(=O)CN1C(=O)NC(C)(C)C1=O	nt	nt	nt	22	nt	nt	nt	nt
CCCCOc1ncnc2c1[nH]c1ccc(OC)cc12	-41	66	19	nt	46*	17	-37	-94
SMILES	STAT1 blocker	STAT3 activator	PPC-1+TRAIL kill	C8 TRAIL sens	STAT3 inh-1	STAT3 inh-2	NFkB inh STAT3ct	STAT1 inh STAT3c
CCOC(=O)C1CCN(C(=O)C(C)N(c2ccc(Oc3ccccc3)cc2)S(C)(=O)=O)CC1 (stereo not given)	24	61	10	30	49*	41	4	10
CCCCOc1ncnc2c1[nH]c1ccc(F)cc12	22	35	14	13	83*	74*	19*	32*
O=C(COC(=O)CCNS(=O)(=O)c1ccccc1F)Nc1nnc(-c2ccccc2)o1	nt	nt	nt	5	nt	nt	nt	nt
O=C(Nc1ccc(Cl)c(S(=O)(=O)N2CCOCC2)c1)c1ccc(OCC2CCCO2)cc1 (stereo not given)	26	58	11	51*	54*	61*	22*	9
CCOC(=O)c1ccc(NC(=O)c2ccc(CN3CCOCC3)cc2)cc1	7	45	1	26	68*	69*	12	7
O=C(Nc1ccc(C(=O)N2CCOCC2)cc1)C1CCC1	nt	nt	nt	10	nt	nt	nt	nt
O=C(Nc1ccc(CN2CCOCC2)cc1)c1cc2ccccn2n1	18	41	49	-8	76*	27	-2	-50
CCCCOc1ncnc2c1[nH]c1ccccc12	22	59	21	24	50*	36	19*	25*
NNc1ccc2c(C(F)(F)F)cc(C(F)(F)F)nc2n1	3	105	15	43	-4	nt	nt	nt
CCOc1ccc(-n2c(-c3ccc(Br)cc3)c[n+]3c2CCCCC3)cc1	29	53	2	36	60*	39	-3	23*
O=C(NCCCN1CCOCC1)c1ccc(Br)cc1	-6	56	11	-1	53*	5	-8	-13
COc1ccc(/C(N)=N/OC(=O)c2cccc([N+](=O)[O-])c2)cc1	-3	127	7	10	-37	nt	nt	nt
COC(=O)/C=c1/sc2nc3ccccc3n2c1=O	3	112	-5	1	-10	nt	nt	nt
CC(=O)Nc1ccc(NC2=CC(=O)c3ccccc3C2=O)cc1	nt	nt	nt	24	nt	nt	nt	nt
Cc1cccc(Nc2nc(-c3c(C)nc4ccccn34)cs2)c1	12	56	0	13	58*	62*	18*	16
COc1cc2c(cc1OC)C1=NC(=O)CN1C(SCc1ccccc1C)=N2	12	64	8	-1	47*	43	20*	9
Oc1ccc(-c2cn3cc(C(F)(F)F)ccc3n2)cc1	2	29	85*	89*	83*	80*	39*	18*
CCn1c(=N)c(C(=O)OC)cc2c(=O)n3ccccc3nc21	nt	nt	18	nt	nt	nt	nt	nt
Cc1nc(NC(=O)c2ccc3c(c2)OCO3)ccc1Br	-62	94	28	9	14	nt	nt	nt
COc1ccc(/C=N/NC2=NS(=O)(=O)c3ccccc32)cc1OC(C)=O	nt	nt	nt	8	nt	nt	nt	nt
CC1(C)CC(=O)C(N=Nc2cc(Cl)c(Cl)c(Cl)c2)=C(O)C1	2	102	6	23	6	nt	nt	nt
COc1ccc(N(C(C)C(=O)N2CCC(Cc3ccccc3)CC2)S(C)(=O)=O)cc1 (stereo not given)	26	58	-1	26	50*	46*	9	21*
O=C(NCCc1ccc2c(c1)OCCO2)c1ccccn1	nt	nt	nt	4	nt	nt	nt	nt
COc1ccccc1C(=O)O/N=C(\N)c1ccccn1	nt	nt	34	26	nt	nt	nt	nt
CCOC(=O)c1cccc(NC(=O)CSc2nc3cccnc3n2C)c1	14	55	25	-2	59*	43	3	7
